This is a sample that favours compounds with a hit; in the whole collection about 3.9% have one here.
Gli-Sufu block: blocks Gli-Sufu signaling in a luciferase reporter | inhibition, % at 5 µM | Sufu-KO-LIGHT fibroblasts, Gli luciferase reporter luminescence | hit rate 0.74% among 340,000;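 active = inhibition above about 55%, limit read from the data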
Jurkat NFkB inh: inhibitors of the PMA/ionomycin-induced NF-kB reporter in Jurkat cells | inhibition, % at 4 µM | PMA/ionomycin-induced NF-kB luciferase reporter, luminescence | hit rate 0.53% among 330,000; in the data active = inhibition above about 50%
UPR CHOP act: apoptotic UPR (CHOP) activation; CHO-CHOP luciferase reporter, luminescence; percent of tunicamycin response over DMSO baseline; activation, % at 10 µM; hit rate 0.34% among 330,000;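 active = at 10 µM dose, activation of 40% or more, normalized to positive control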
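Test system: CHO CHOP reporter cells. Input: 500 CHO-CHOP cells per well. Medium: F12 with 10% FBS. Technique: luciferase luminescence. Measure: percent activation relative to tunicamycin control. Dosing: 10 µM compound, 0.5% DMSO. Timing: 16-18 h cell attachment, then 6 h compound exposure, 37 °C.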
CHOP inhibitor: CHOP inhibition in unfolded protein response; hit rate 3.8% among 220,000; inhibition, % at 10 µM; CHO-K1 CHOP-promoter luciferase, tunicamycin-induced, 15-18 h;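 active = compounds that reduced the stress-induced luciferase reporter signal by more than about 70% of percent inhibition, limit read from the data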
XBP1 UPR activ: activators of adaptive arm of unfolded protein response (XBP1). CHO-XBP1 luciferase reporter, IRE1-XBP1 UPR activation, luminescence; percent of tunicamycin response, DMSO as zero. activation, % at 20 µM. hit rate 0.33% among 330,000;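 active = versus positive control, 20 µM dose yields 30% or more activation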
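Test system: CHO-XBP1 luciferase reporter cells | Buffer or medium: Serum-containing F12 medium, 10% FBS | Schedule: 6 h compound exposure at 37 °C, 5% CO2 | Detection: Steady-Glo luciferase glow luminescence, 10 min after reagent addition | Read-out basis: Activation, % of tunicamycin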
697 NFkB inh: lowers PMA/ionomycin-induced NF-kB signal in 697 B cells | 697 B-cell NF-kB luciferase reporter, 16 h | inhibition, % at 4 µM | hit rate 0.33% among 330,000 | AID 435022; in the data active = inhibition above about 35%
Jurkat NFkB conf: inhibitors of the PMA/ionomycin-induced NF-kB reporter in Jurkat cells, retest; inhibition, % at 4 µM; Jurkat NF-kB luciferase, 16 h; hit rate 27% among 2,700; shares compounds with Jurkat NFkB inh;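 active = inhibition reaching about 45% at 4 µM in either replicate, limit read from the data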
Numbers stand for hits; - = inactive; . = no result shown.

SMILES	Gli-Sufu block	Jurkat NFkB inh	UPR CHOP act	CHOP inhibitor	XBP1 UPR activ	697 NFkB inh	Jurkat NFkB conf
Cc1cccc(NS(=O)(=O)c2ccc(C)c(C(=O)NCCCN3CCOCC3)c2)c1	-	-	-	.	-	-	.
CCCCCCCC[n+]1cccc(C(=O)N(CC)CC)c1	-	-	-	-	-	-	.
COc1ccc(C2CC(O)(c3ccccc3)Oc3cc(OC)c(OC)c(OC)c32)cc1 (configuration not stated)	-	-	-	-	-	-	.
O=C1Cc2cc(S(=O)(=O)Nc3ccc(N4CCOCC4)cc3)ccc2N1	-	-	-	.	-	-	.
COc1cc(C(=O)COC(=O)c2c(C)noc2C)cc(OC)c1OC	-	-	-	.	-	-	-
CCc1ccc(S(=O)(=O)/N=C2\C=C(Nc3ccc(O)cc3)C(=O)c3ccccc32)cc1	88	54	-	.	-	-	52
CCCCOc1ccc(N(CC(=O)NC2CCCCC2)C(=O)CCC(=O)Nc2ccccn2)cc1	-	-	-	.	-	-	.
CC(C)(C)NC(=O)NC(=O)COc1ccc(Br)cc1Br	-	-	-	83	-	-	-
Cc1ccc(C(=O)Nc2cc3ccccc3oc2=O)cc1	-	78.6	-	104.2	-	-	77.4
CCOC(=O)c1c(C)[nH]c(C(=O)CSc2nc(C)cc(C)n2)c1C	-	-	-	-	-	-	.
O=C(O)/C=C/c1ccc2ccccc2n1	-	-	-	-	-	-	.
Oc1ccccc1C=NNc1nc2ccccc2s1	-	.	.	.	.	.	.
C=CCN(c1ccc(C(=O)NCCSc2ccccc2)cc1)S(C)(=O)=O	-	-	-	.	-	-	.
Cc1cc(NC(=O)CSc2nnc3c(C)cc4c(C)ccc(C)c4n23)no1	-	59	-	.	-	-	-
CN(C)c1ccc(/C=N/n2ncc3ccccc32)cc1	-	-	-	-	-	-	-
COc1ccccc1NC(=O)COC(=O)Cn1cnc2c1c(=O)n(C)c(=O)n2C	-	60	-	.	-	-	-
O=C(CSc1ncnc2ccccc12)c1cccs1	-	-	-	-	-	-	-
Cc1onc(-c2ccccc2Cl)c1C(=O)N1CCN(C=O)CC1	-	-	-	.	-	-	.
CCCC(=O)Nc1nc2ccc(S(=O)(=O)N3CCCCC3)cc2s1	-	52.5	-	.	-	-	-
CCC(=O)O/N=C(\N)c1ccc(Oc2cc(C)c(Cl)c(C)c2)c([N+](=O)[O-])c1	-	53	-	-	-	-	-
Cc1ccc(-c2nc(CS(=O)(=O)CC(=O)NCCCN(Cc3ccccc3)C(C)C)c(C)o2)cc1	-	-	-	.	-	-	.
Cn1nnc2cc(C(=O)Nc3ccc4ccccc4c3)ccc21	-	-	-	-	-	-	-
Cc1noc(C)c1CSCC(=O)N(C)CC(=O)Nc1ccc(Cl)c(C(F)(F)F)c1	-	-	-	.	-	-	.
COc1ccc(CC(=O)NC(CC(=O)O)c2ccc(OC)cc2)cc1 (configuration not stated)	-	-	-	-	-	-	.
CCn1c(/N=C/c2c[nH]c3ccccc23)nc2ccccc21	-	-	-	-	-	-	.
SMILES	Gli-Sufu block	Jurkat NFkB inh	UPR CHOP act	CHOP inhibitor	XBP1 UPR activ	697 NFkB inh	Jurkat NFkB conf
CCOC(=O)c1ccccc1NC(=O)Cn1c(-c2nonc2N)nc2ccccc21	-	81.7	-	.	-	-	61.2
COCCN1CC(C(=O)NCCc2nc(C)c(C)s2)CCC1=O (configuration not stated)	-	-	-	.	-	-	.
N#CCC(CNc1ncc(C(F)(F)F)cc1Cl)OC(=O)c1cccc([N+](=O)[O-])c1 (configuration not stated)	-	66	-	-	-	-	-
CCC(=O)N1CCc2cc(OC)c(OC)cc2C1COc1ccc(F)cc1 (configuration not stated)	-	64.4	-	.	-	-	-
CCCc1nc2oc3c(NCCCN(C)C)ncnc3c2c2c1CCCC2	-	89.7	-	-	-	-	-
COC(=O)c1cnc(Oc2ccc(NC(=O)NC(=O)c3c(F)cccc3Cl)cc2)cc1C(F)(F)F	-	50	-	-	-	-	-
O=C(COc1ccc(Br)cc1)NCCN1CCCC1	-	-	-	.	-	-	.
CCCN1C(=O)COc2ccc(-c3n[nH]c(=O)c4ccccc34)cc21	-	-	-	-	-	-	.
CN[C@H]1CCc2cc(OC)c(OC)c(OC)c2-c2ccc(N(C)CC(OC)OC)c(=O)cc21	-	-	-	.	-	-	.
CCOc1ccc(OCC)c(NC(=O)CN2CCN(c3cccc(C)c3)C(C)C2)c1 (configuration not stated)	-	58	-	-	-	-	-
COc1ccc(OC)c2sc(N(CCCN(C)C)C(=O)c3ccc(S(=O)(=O)N4CCc5ccccc5C4)cc3)nc12	.	94	-	.	-	-	-
CSc1ccccc1NC(=O)CSc1nnc(CNC(=O)c2ccccc2F)n1C	-	-	-	.	-	-	.
O=C(CN1C(=O)NC2(CCCC2)C1=O)Oc1ccc2ccc(=O)oc2c1	-	-	-	.	-	-	.
CCc1ccc(-c2c(C)sc(NC(C)=O)c2C(N)=O)cc1	-	-	-	-	-	-	.
CCCc1cc(C(=O)N/N=C/c2ccc(CC)s2)c2ccccc2n1	-	56.2	-	-	-	-	-
CCOc1ccc(NC(=O)CN(C)C(=O)c2cc([N+](=O)[O-])ccc2N2CCOCC2)cc1OCC	-	-	-	.	-	-	.
COC(=O)c1ccccc1OCC(=O)N1CCN(c2ccc(F)cc2)CC1	-	-	-	-	-	-	.
COc1ccc(NS(=O)(=O)c2cc(-c3cnc(C4CC4)o3)ccc2C)cc1	-	59	-	.	-	-	49
COc1ccc(NC(=O)CSc2nc(SC)ns2)cc1	-	-	-	.	-	-	-
Cc1ccc(CN=C(N)Nc2nc(C)cc(C)n2)cc1	-	72.9	-	-	-	-	-
Cc1ccc(C)c(NC(=O)C2CCCN(c3cnccn3)C2)c1 (configuration not stated)	-	-	-	.	-	-	.
COc1ccccc1NC(CC(=O)c1ccccc1)C(=O)OCC(=O)c1ccc(Br)cc1 (configuration not stated)	-	-	-	-	-	-	-
Oc1ccccc1/C=N/Nc1cccc2cccnc12	-	-	-	-	-	-	-
COc1ccc(NC(=O)CSc2nc3[nH]c(=O)cc(O)c3s2)c(OC)c1	-	-	-	.	-	-	.
CCCCN1/C(=C/c2ccc3ccccc3[n+]2CC)Sc2ccccc21	88.0	86.8	-	84.4	-	-	67.2

High-throughput results: PubChem, several laboratories
